Data as given in ChEMBL document CHEMBL4689842, “EUbOPEN Chemogenomics Library wave 1” (2021).
Several values for one entry are separate records, joined by “and”; a condition that tells them apart may be missing. Equal values may be shown once.

Columns and labels:
Assay type in all cases: toxicity, cell-based
[1] = system: HEK-293T; assay: Multiplex assay against HEK293T; details: human, 24 h, 1 µM, compound concentration 1 uM, replicate 2;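 for Population Tubulin-Different-Phenotype (%): share of the cells with healthy nuclei that show this phenotype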
In short: (§1)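 Tubulin, mitochondrial-mass and membrane-permeability phenotypes are per cents of healthy-nucleus cells. Cells were gated by CellPathfinder machine learning into Hoechst high-intensity objects or normal cells, normal cells into healthy, pyknosed or fragmented nuclei, and pyknosed cells into mitotic or apoptotic. Before that, live cells stained at seeding with Hoechst33342, BioTracker Green Microtubule Cytoskeleton Dye, MitoTracker Red and Annexin V Alexa Fluor 680 were imaged on a CQ1 microscope at 37°C and 5% CO2 after compound addition.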

[2] = system: U2OS; assay: Multiplex assay against U2OS; details: human, 1 µM, compound concentration 1 uM; in short: as §1
[3] = system: HEK-293T; assay: Incucyte cell viability with HEK293T; details: human, 10 µM, compound concentration 10 uM; note: filed as whole numbers so only -1 and 0 and 1 occur
[4] = system: Fibroblast; assay: Incucyte cell viability with human fibroblast; details: 10 µM, compound concentration 10 uM; note: filed as whole numbers so only -1 and 0 and 1 occur
[5] = system: U2OS; assay: Incucyte cell viability with U2OS; details: human, 10 µM, compound concentration 10 uM; note: filed as whole numbers so only -1 and 0 and 1 occur
[6] = 0 h, replicate number 2, timepoint 0 hours
[7] = 6 h, replicate number 1, timepoint 6 hours
[8] = 12 h, replicate number 1, timepoint 12 hours
[9] = 18 h, replicate number 1, timepoint 18 hours
[10] = 24 h, replicate number 1, timepoint 24 hours

## CN([C@@H](Cc1ccc(OS(=O)(=O)c2cccc3cnccc23)cc1)C(=O)N1CCN(c2ccccc2)CC1)S(=O)(=O)c1cccc2cnccc12
[1]
  Population Apoptotic (%): 11%
  Population Fragmented Nuclei (%): 9% and 3%
  Population Healthy Nuclei (%): 75% and 68%
  Population Hoechst High Intensity Objects (%): 2% and 5%
  Population Membrane Permeable-Phenotype (%): 25% and 18%
  Population Mitochondria Different-Phenotype (%): 40% and 37%
  Population Mitotic Cells (%): 88%
  Population Normal (%): 97% and 94%
  Population Pyknosed Nuclei (%): 15% and 28%
  Population Tubulin-Different-Phenotype (%): 98% and 96%
  Total Cell Count: 1327 and 1023
[2]; 12 h, replicate 1
  Population Apoptotic (%): 52% and 61%
  Population Fragmented Nuclei (%): 3% and 2%
  Population Healthy Nuclei (%): 83% and 89%
  Population Hoechst High Intensity Objects (%): 1%
  Population Membrane Permeable-Phenotype (%): 38% and 75%
  Population Mitochondria Different-Phenotype (%): 32% and 23%
  Population Mitotic Cells (%): 47% and 38%
  Population Normal (%): 98%
  Population Pyknosed Nuclei (%): 12% and 7%
  Population Tubulin-Different-Phenotype (%): 99%
  Total Cell Count: 150 and 181
[2]; 12 h, replicate 2
  Population Apoptotic (%): 25% and 40%
  Population Fragmented Nuclei (%): 16% and 6%
  Population Healthy Nuclei (%): 74% and 79%
  Population Hoechst High Intensity Objects (%): 13% and 15%
  Population Membrane Permeable-Phenotype (%): 33% and 69%
  Population Mitochondria Different-Phenotype (%): 46% and 45%
  Population Mitotic Cells (%): 75% and 60%
  Population Normal (%): 86% and 84%
  Population Pyknosed Nuclei (%): 9% and 13%
  Population Tubulin-Different-Phenotype (%): 100%
  Total Cell Count: 104 and 101
[2]; 24 h, replicate 1
  Population Apoptotic (%): 69% and 58%
  Population Fragmented Nuclei (%): 4% and 5%
  Population Healthy Nuclei (%): 75% and 73%
  Population Hoechst High Intensity Objects (%): 2% and 1%
  Population Membrane Permeable-Phenotype (%): 25% and 68%
  Population Mitochondria Different-Phenotype (%): 55%
  Population Mitotic Cells (%): 30% and 41%
  Population Normal (%): 97% and 98%
  Population Pyknosed Nuclei (%): 20% and 21%
  Population Tubulin-Different-Phenotype (%): 98% and 99%
  Total Cell Count: 154 and 198
[2]; 24 h, replicate 2
  Population Apoptotic (%): 57% and 53%
  Population Fragmented Nuclei (%): 15% and 12%
  Population Healthy Nuclei (%): 68%
  Population Hoechst High Intensity Objects (%): 12% and 9%
  Population Membrane Permeable-Phenotype (%): 32% and 54%
  Population Mitochondria Different-Phenotype (%): 62% and 70%
  Population Mitotic Cells (%): 42% and 46%
  Population Normal (%): 87% and 90%
  Population Pyknosed Nuclei (%): 15%
  Population Tubulin-Different-Phenotype (%): 100%
  Total Cell Count: 99 and 102
[3]; [6]
  Growth Rate: 1
[3]; [7]
  Growth Rate: 0
[3]; [8]
  Growth Rate: 0
[3]; [9]
  Growth Rate: 0
[3]; [10]
  Growth Rate: 0
[4]; 0 h, replicate number 1, timepoint 0 hours
  Growth Rate: 1
[4]; 6 h, replicate number 2, timepoint 6 hours
  Growth Rate: 0
[4]; [8]
  Growth Rate: 1
[4]; 12 h, replicate number 2, timepoint 12 hours
  Growth Rate: 0
[4]; [9]
  Growth Rate: 1
[4]; [10]
  Growth Rate: 0
[4]; 24 h, replicate number 2, timepoint 24 hours
  Growth Rate: 1
[5]; [6]
  Growth Rate: 0
[5]; [7]
  Growth Rate: 1
[5]; [8]
  Growth Rate: 1
[5]; [9]
  Growth Rate: 1
[5]; [10]
  Growth Rate: 1
